One assay deals with A549. Description: Anticancer activity against KRAS-mutated human A549 cells assessed as reduction in cell viability at 1 to 10000 nM incubated for 72 hrs by CellTiter-Glo assay. Type of assay: functional, cell-based. As to conditions: dose 1-10000 nM.
For assay [1], the system named is PC-9. Type of assay: functional, organism-based. Particulars: Homo sapiens, dose 50.0 mg/kg, route po, time 60.0 day.
Assay [2] deals with BaF3. Put plainly: Inhibition of EGFR-C797S/T790M/del19 mutant in mouse BaF3 cells assessed as reduction in ERK phosphorylation at 10 to 1000 nM by Western blotting analysis. The assay is classed as cell-based. Particulars: dose 10-1000 nM.
Assay [3] has as its system BaF3. Put plainly: Inhibition of EGFR-C797S/T790M/del19 mutant in mouse BaF3 cells assessed as reduction in Akt protein level at 10 to 1000 nM by Western blotting analysis. As to conditions: dose 10-1000 nM. Type of assay: cell-based. On the technique in general: A western blot detects proteins with antibodies after separation by electrophoresis.
Assay [4] deals with PC-9. Put plainly: Anti-tumor activity against EGFR T790M/del19 mutant expressing gefitinib-resistant human PC-9 cells xenografted in Balb-c nu/nu mouse assessed as growth inhibition at 50 mg/kg, po administered for 42 days. Type of assay: functional, organism-based. As to conditions: time 42.0 day. In short, it runs like this: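 Balb-c nu/nu mice were implanted subcutaneously with 6×10^6 PC9-triple-mutant or PC9-T790M cells in 100 µl 1:2 Matrigel. At a mean tumour volume of ~200 mm³, mice were randomized (top and bottom 5% excluded) and dosed once daily by oral gavage. Caliper volume (0.5×L×W²) was measured twice weekly and expressed relative to day 0. n≥6 per group; Mann-Whitney U test.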

The test system of assay [5] is PC-9. The assay is classed as functional, organism-based. Particulars: Homo sapiens, dose 50.0 mg/kg, route po, time 60.0 day. This is another data set of the same source.
Assay [6] relates to BaF3. Description: Inhibition of EGFR-C797S/T790M/del19 mutant in mouse BaF3 cells assessed as reduction in S6 protein level at 10 to 1000 nM by Western blotting analysis. Type of assay: cell-based. Particulars: dose 10-1000 nM.
Assay [7] concerns BaF3. Put plainly: Inhibition of EGFR-C797S/T790M/del19 mutant in mouse BaF3 cells assessed as reduction in ERK protein level at 10 to 1000 nM by Western blotting analysis. The assay is classed as cell-based. As to conditions: dose 10-1000 nM.
Assay [8] relates to PC-9. Description: Inhibition of EGFR T790M/del19 mutant in human PC-9 cells assessed as reduction in ERK phosphorylation at 10 to 1000 nM by Western blotting analysis. Type of assay: cell-based. As to conditions: dose 10-1000 nM.
Assay [9] has as its system Ba/F3 EGFR-Del19/T790M/C797S. Put plainly: Cytotoxicity against mouse Ba/F3 EGFR-Del19/T790M/C797S cells assessed as inhibition of cell viability by measuring fold change at 300 nM incubated for 72 hrs in presence of cetuximab by CellTiter-Glo assay. The assay is classed as functional, cell-based. Background: Cellular ATP, detected with luciferase, serves as a proxy for viable cell number.

For assay [10], the system named is BaF3. Description: Inhibition of EGFR-C797S/T790M/del19 mutant in mouse BaF3 cells assessed as reduction in Akt phosphorylation at 10 to 1000 nM by Western blotting analysis. Particulars: dose 10-1000 nM. The assay is classed as cell-based.
Assay [11] deals with PC-9. The assay is classed as functional, organism-based. Particulars: Homo sapiens, dose 50.0 mg/kg, route po, time 15.0 day.
The test system of assay [12] is BaF3. Put plainly: Inhibition of EGFR-C797S/T790M/del19 mutant in mouse BaF3 cells assessed as reduction in S6 phosphorylation at 10 to 1000 nM by Western blotting analysis. Type of assay: cell-based. As to conditions: dose 10-1000 nM.
In assay [13] the test system is PC-9. Description: Inhibition of EGFR T790M/del19 mutant in human PC-9 cells assessed as reduction in EGFR phosphorylation at 10 to 1000 nM by Western blotting analysis. As to conditions: dose 10-1000 nM. The assay is classed as cell-based.
For assay [14], the system named is PC-9. Put plainly: Anti-tumor activity against EGFR T790M/del19 mutant expressing gefitinib-resistant human PC-9 cells xenografted in Balb-c nu/nu mouse assessed as prolonged survival at 50 mg/kg, po administered for 42 days. As to conditions: time 42.0 day. Type of assay: functional, organism-based.
The subject of another assay is NCI-H460. Put plainly: Anticancer activity against KRAS-mutated human NCI-H460 cells assessed as reduction in cell viability at 1 to 10000 nM incubated for 72 hrs by CellTiter-Glo assay. As to conditions: dose 1-10000 nM. The assay is classed as functional, cell-based.
The subject of assay [15] is PC-9. Description: Inhibition of EGFR T790M/del19 mutant in human PC-9 cells assessed as reduction in Akt phosphorylation at 10 to 1000 nM by Western blotting analysis. The assay is classed as cell-based. Particulars: dose 10-1000 nM.
Assay [16] has as its system BaF3. Description: Inhibition of EGFR-C797S/T790M/del19 mutant in mouse BaF3 cells assessed as reduction in EGFR phosphorylation at 10 to 1000 nM by Western blotting analysis. The assay is classed as cell-based. Particulars: dose 10-1000 nM.
Assay [17] concerns PC-9. Description: Inhibition of EGFR T790M/del19 mutant in human PC-9 cells assessed as reduction in S6 phosphorylation at 10 to 1000 nM by Western blotting analysis. Type of assay: cell-based. As to conditions: dose 10-1000 nM.
Assay [18] concerns Epidermal growth factor receptor (Homo sapiens), P00533 [UNDEFINED MUTATION]. As to conditions: PC-9, dose 10-1000 nM.
The test system is the same in assay [19]. Particulars: PC-9, dose 10-1000 nM. The source holds these as a separate data set.
Assay [20] shares this test system. As to conditions: PC-9, dose 10-1000 nM. The source holds these as a separate data set.
Assay [21] has the same test system. Particulars: PC-9, dose 10-1000 nM. This is another data set of the same source.
Assay [22] has as its system BaF3. Description: Inhibition of EGFR-C797S/T790M/L858R mutant in mouse BaF3 cells assessed as inhibition of EGFR phosphorylation at 10 to 1000 nM incubated for 6 hrs by Western blotting analysis. The assay is classed as cell-based. As to conditions: dose 10-1000 nM. The essentials: (§1)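 Ba/F3 cells expressing EGFR-L858R-series mutants treated with inhibitors for 6 h. SDS lysates quantified by BCA, run on SDS-PAGE and blotted to PVDF. Probed for phospho-EGFR (Tyr1068), total EGFR and downstream phospho-proteins.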

Assay [23] relates to BaF3. Put plainly: Inhibition of EGFR-C797S/T790M/L858R mutant expressed in mouse BaF3 cells assessed as inhibition of Akt phosphorylation at 10 to 1000 nM incubated for 6 hrs by Western blotting analysis. The assay is classed as cell-based. As to conditions: dose 10-1000 nM. In short, it runs like this:
as §1

Assay [24] deals with BaF3. Put plainly: Inhibition of EGFR-C797S/T790M/L858R mutant expressed in mouse BaF3 cells assessed as inhibition of ERK phosphorylation at 10 to 1000 nM incubated for 6 hrs by Western blotting analysis. The assay is classed as cell-based. As to conditions: dose 10-1000 nM. In short, it runs like this:
as §1

Assay [25] has as its system BaF3. Put plainly: Inhibition of EGFR-C797S/T790M/L858R mutant in mouse BaF3 cells assessed as inhibition of S6 phosphorylation at 10 to 1000 nM incubated for 6 hrs by Western blotting analysis. Type of assay: cell-based. As to conditions: dose 10-1000 nM. The essentials:
as §1

The test system of assay [26] is BaF3. Description: Inhibition of EGFR-C797S/T790M/del19 mutant in mouse BaF3 cells assessed as reduction in EGFR phosphorylation at 300 nM incubated for 6 hrs by Western blotting analysis. The assay is classed as cell-based.

The structures appear in SMILES notation. Active and inactive are the calls of the source. No cut-off for these calls is given here.

Sequence of Epidermal growth factor receptor (Homo sapiens), P00533 [UNDEFINED MUTATION] (P00533 whole entry, looked up, change not shown): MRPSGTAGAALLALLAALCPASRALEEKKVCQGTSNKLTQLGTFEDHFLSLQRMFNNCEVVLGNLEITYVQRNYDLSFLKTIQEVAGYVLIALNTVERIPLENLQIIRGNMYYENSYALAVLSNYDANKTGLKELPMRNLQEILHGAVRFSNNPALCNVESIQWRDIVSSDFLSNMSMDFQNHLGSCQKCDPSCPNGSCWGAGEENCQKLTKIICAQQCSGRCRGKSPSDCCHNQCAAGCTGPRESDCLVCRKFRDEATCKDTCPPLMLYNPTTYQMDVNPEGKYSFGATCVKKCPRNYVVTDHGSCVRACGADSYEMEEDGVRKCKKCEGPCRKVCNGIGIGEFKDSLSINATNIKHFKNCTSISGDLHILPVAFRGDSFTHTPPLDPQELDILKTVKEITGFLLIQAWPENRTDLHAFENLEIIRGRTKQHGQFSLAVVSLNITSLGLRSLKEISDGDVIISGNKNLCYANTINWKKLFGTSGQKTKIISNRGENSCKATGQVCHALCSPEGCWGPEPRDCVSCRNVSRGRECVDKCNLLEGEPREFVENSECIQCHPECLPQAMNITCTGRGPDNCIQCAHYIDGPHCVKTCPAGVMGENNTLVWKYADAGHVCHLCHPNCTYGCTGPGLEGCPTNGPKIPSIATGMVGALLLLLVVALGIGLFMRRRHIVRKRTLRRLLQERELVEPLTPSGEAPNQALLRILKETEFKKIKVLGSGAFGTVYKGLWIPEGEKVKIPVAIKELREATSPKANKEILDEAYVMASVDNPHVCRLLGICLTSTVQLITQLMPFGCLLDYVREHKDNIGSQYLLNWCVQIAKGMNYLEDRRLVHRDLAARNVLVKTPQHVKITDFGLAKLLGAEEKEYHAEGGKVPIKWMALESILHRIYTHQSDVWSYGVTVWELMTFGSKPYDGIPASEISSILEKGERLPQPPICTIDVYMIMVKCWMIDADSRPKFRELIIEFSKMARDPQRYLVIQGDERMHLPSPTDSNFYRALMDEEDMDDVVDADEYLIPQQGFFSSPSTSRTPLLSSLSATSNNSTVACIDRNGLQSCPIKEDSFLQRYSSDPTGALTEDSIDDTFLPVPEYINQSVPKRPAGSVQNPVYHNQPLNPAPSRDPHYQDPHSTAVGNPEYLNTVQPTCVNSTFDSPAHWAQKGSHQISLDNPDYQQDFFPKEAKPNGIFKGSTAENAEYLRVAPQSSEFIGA

`C=CC(=O)Nc1cc(Nc2nccc(-c3cn(C)c4ccccc34)n2)c(OC)cc1N(C)CCN(C)C`: the outcome with A549, in the assay with PC-9 [4], in the assay with PC-9 [14] and in the assay on NCI-H460 was Active. Moreover, the inhibition entry in the assay with PC-9 [1], with PC-9 [5], in the assay with PC-9 [8], with PC-9 [13], in the assay with PC-9 [15] and with PC-9 [17] was “Active” in each case. Further, the inhibition result with BaF3 [2], in the assay on BaF3 [3], with BaF3 [6], with BaF3 [7], with BaF3 [10] and in the assay with BaF3 [12] was “inactive” throughout. Also, the inhibition result in the assay on BaF3 [16] was “inactive”. Further, the outcome (in assay [9]; in the assay on PC-9 [11]) was inactive.
On to `COc1cc(N2CCC(N)CC2)ccc1Nc1ncc(Cl)c(-c2c[nH]c3ccccc23)n1`, for which the inhibition entry in assay [18], in [19], in [20] and in assay [21] was “Active” in each case.
On to `COc1cc(N2CCC(N3CCN(C)CC3)CC2)ccc1Nc1ncc(Cl)c(Nc2ccccc2S(=O)(=O)C(C)C)n1`, for which the inhibition result in the assay on BaF3 [22], in the assay on BaF3 [23], with BaF3 [24] and in the assay with BaF3 [25] was “inactive” in each case.
As to `COc1cc(N2CCC(N3CCN(C)CC3)CC2)ccc1Nc1ncnc(Nc2ccccc2S(=O)(=O)C(C)C)n1`, the inhibition entry in the assay with BaF3 [22], in the assay with BaF3 [23], in the assay with BaF3 [24] and in the assay on BaF3 [25] was “inactive” in each case.
Take `Cc1cc(Nc2ncc(Cl)c(Nc3ccccc3S(=O)(=O)C(C)C)n2)c(OC(C)C)cc1C1CCNCC1`: the inhibition entry in the assay with BaF3 [22], in the assay on BaF3 [23], with BaF3 [24] and in the assay with BaF3 [25] was “inactive” in each case.
With `Cc1ccc(C(=O)Nc2ccc(CN3CCN(C)CC3)c(C(F)(F)F)c2)cc1C#Cc1cnc2cccnn12`, the inhibition entry with BaF3 [26] was “inactive”.
For the compound `CN(C)C/C=C/C(=O)Nc1cc2c(Nc3ccc(F)c(Cl)c3)ncnc2cc1O[C@H]1CCOC1` [AFATINIB], the result in the assay with A549 and in the assay on NCI-H460 was Active. For the same compound, the inhibition entry in the assay on BaF3 [2], with BaF3 [3], with BaF3 [6], in the assay on BaF3 [7], in the assay with BaF3 [10] and in the assay on BaF3 [12] was “inactive” each time. In the assay on BaF3 [16], the inhibition entry was “inactive”. Further, the inhibition entry in the assay with PC-9 [8], in the assay with PC-9 [13], in the assay with PC-9 [15] and in the assay on PC-9 [17] was “Active” in each case.

The values above are taken from ChEMBL document CHEMBL5705906 (Nat Commun, 2017).
